Test results taken from ChEMBL document CHEMBL1136800 (J Med Chem, 2003).

Tested on: not listed separately
Experiment: Increase in intracellular cGMP concentration in atrial natriuretic factor treated rat aortic smooth muscle cells.
Assay type: functional, tissue-based
Details: Aorta
Outline: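 Primary rat aortic smooth muscle cells grown in DMEM with 10% FCS and used at confluence (3-5 days). Compound in PBS for 30 min at 37 °C, then ANF 0.1 µM for 10 min at 37 °C. Intracellular cGMP extracted with 65% ethanol and measured by scintillation proximity immunoassay, in triplicate wells; DMSO ≤0.1%. EC50 is the concentration giving half the maximal cGMP increase seen at saturating compound.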

| SMILES | EC50 [nM] |
| --- | --- |
| CCCCN1C(=O)[C@H]2Cc3c([nH]c4ccccc34)[C@@H](c3cccc(Cl)c3)N2C1=O | 4000 |
| CCCCN1C(=O)[C@H]2Cc3c([nH]c4ccccc34)[C@H](c3ccc(OC)cc3)N2C1=O | 1000 |
| COc1ccc([C@H]2c3[nH]c4ccccc4c3C[C@@H]3C(=O)N(CCN4CCCC4)C(=O)N23)cc1 | 10000 |
| CCCCN1C(=O)[C@H]2Cc3c([nH]c4ccccc34)[C@@H](c3ccc(OC)cc3)N2C1=O | 700 |
| CCCCN1C(=O)[C@H]2Cc3c([nH]c4ccccc34)[C@@H](c3ccccc3)N2C1=O | 5000 |
| CCCCN1C(=O)[C@H]2Cc3c([nH]c4ccccc34)[C@H](c3cccc(Cl)c3)N2C1=O | > 10000 |

Results, then the molecule that gave them:

| EC50 [nM] | SMILES |
| --- | --- |
| 3000 | COc1ccc([C@H]2c3[nH]c4ccccc4c3C[C@@H]3C(=O)NC(=O)N23)cc1 |
| 300 | COc1ccc([C@@H]2c3[nH]c4ccccc4c3C[C@@H]3C(=O)N(C4CCCCC4)C(=O)N23)cc1 |
| > 10000 | CCCCN1C(=O)[C@H]2Cc3c([nH]c4ccccc34)[C@@H](c3ccc(Cl)cc3)N2C1=O |
| 400 | CCN1C(=O)[C@H]2Cc3c([nH]c4ccccc34)[C@@H](c3ccc(OC)cc3)N2C1=O |
| 1500 | COc1ccc([C@H]2c3[nH]c4ccccc4c3C[C@@H]3C(=O)N(CCc4ccccn4)C(=O)N23)cc1 |
| 3500 | COc1ccc([C@H]2c3[nH]c4ccccc4c3C[C@@H]3C(=O)N(CCN(C)C)C(=O)N23)cc1 |
| 100 | COc1ccc([C@H]2c3[nH]c4ccccc4c3C[C@@H]3C(=O)N(C4CCCCC4)C(=O)N23)cc1 |
| 150 | COc1ccc([C@@H]2c3[nH]c4ccccc4c3C[C@@H]3C(=O)N(Cc4ccccc4)C(=O)N23)cc1 |
| 1500 | CCN1C(=O)[C@H]2Cc3c([nH]c4ccccc34)[C@H](c3ccc(OC)cc3)N2C1=O |
| 2000 | CCCCN1C(=O)[C@H]2Cc3c([nH]c4ccccc34)[C@H](c3ccccc3)N2C1=O |
| 5500 | COc1ccc([C@H]2c3[nH]c4ccccc4c3C[C@@H]3C(=O)N(Cc4cccnc4)C(=O)N23)cc1 |
| > 10000 | COc1ccc([C@H]2c3[nH]c4ccccc4c3C[C@@H]3C(=O)N(Cc4ccccc4)C(=O)N23)cc1 |
| 1000 | COc1ccc([C@@H]2c3[nH]c4ccccc4c3C[C@@H]3C(=O)N(C)C(=O)N23)cc1 |
| 1500 | CCCCN1C(=O)[C@H]2Cc3c([nH]c4ccccc34)[C@H](c3ccc(Cl)cc3)N2C1=O |

Target: Phosphodiesterase 1 (Bos taurus, UniProt Q01061+P14100)
Experiment: Inhibition of bovine aorta PDE1 (phosphodiesterase 1)
Assay type: protein assay
Details: not given
Outline: (§1)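 Incubated 30 min at 30 °C under initial-velocity conditions (≤10-15% hydrolysis). Product separated on QAE Sephadex and counted by scintillation; final DMSO 2%.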

| SMILES | IC50 [µM] |
| --- | --- |
| CCCCN1C(=O)[C@H]2Cc3c([nH]c4ccccc34)[C@@H](c3ccncc3)N2C1=O | 2 |
| CCCCN1C(=O)[C@H]2Cc3c([nH]c4ccccc34)[C@H](c3ccc(OC)cc3)N2C1=O | > 10 |
| CCCCN1C(=O)[C@H]2Cc3c([nH]c4ccccc34)[C@@H](c3ccc(OC)cc3)N2C1=O | > 10 |
| CCCOc1ccccc1-c1nc2[nH]nnc2c(=O)[nH]1 [ZAPRINAST] | 2.6 |

Further lines, results first:

| IC50 [µM] | SMILES |
| --- | --- |
| > 10 | COc1ccc([C@@H]2c3[nH]c4ccccc4c3C[C@@H]3C(=O)N(C4CCCCC4)C(=O)N23)cc1 |
| > 10 | COc1ccc([C@@H]2c3[nH]c4ccccc4c3C[C@@H]3C(=O)N(Cc4ccccc4)C(=O)N23)cc1 |

Target: cGMP-dependent 3',5'-cyclic phosphodiesterase (Homo sapiens, UniProt O00408)
Experiment: Inhibition of human recombinant PDE2 (phosphodiesterase 2)
Details: not given
Outline: as §1

Chain of cGMP-dependent 3',5'-cyclic phosphodiesterase (O00408 whole entry): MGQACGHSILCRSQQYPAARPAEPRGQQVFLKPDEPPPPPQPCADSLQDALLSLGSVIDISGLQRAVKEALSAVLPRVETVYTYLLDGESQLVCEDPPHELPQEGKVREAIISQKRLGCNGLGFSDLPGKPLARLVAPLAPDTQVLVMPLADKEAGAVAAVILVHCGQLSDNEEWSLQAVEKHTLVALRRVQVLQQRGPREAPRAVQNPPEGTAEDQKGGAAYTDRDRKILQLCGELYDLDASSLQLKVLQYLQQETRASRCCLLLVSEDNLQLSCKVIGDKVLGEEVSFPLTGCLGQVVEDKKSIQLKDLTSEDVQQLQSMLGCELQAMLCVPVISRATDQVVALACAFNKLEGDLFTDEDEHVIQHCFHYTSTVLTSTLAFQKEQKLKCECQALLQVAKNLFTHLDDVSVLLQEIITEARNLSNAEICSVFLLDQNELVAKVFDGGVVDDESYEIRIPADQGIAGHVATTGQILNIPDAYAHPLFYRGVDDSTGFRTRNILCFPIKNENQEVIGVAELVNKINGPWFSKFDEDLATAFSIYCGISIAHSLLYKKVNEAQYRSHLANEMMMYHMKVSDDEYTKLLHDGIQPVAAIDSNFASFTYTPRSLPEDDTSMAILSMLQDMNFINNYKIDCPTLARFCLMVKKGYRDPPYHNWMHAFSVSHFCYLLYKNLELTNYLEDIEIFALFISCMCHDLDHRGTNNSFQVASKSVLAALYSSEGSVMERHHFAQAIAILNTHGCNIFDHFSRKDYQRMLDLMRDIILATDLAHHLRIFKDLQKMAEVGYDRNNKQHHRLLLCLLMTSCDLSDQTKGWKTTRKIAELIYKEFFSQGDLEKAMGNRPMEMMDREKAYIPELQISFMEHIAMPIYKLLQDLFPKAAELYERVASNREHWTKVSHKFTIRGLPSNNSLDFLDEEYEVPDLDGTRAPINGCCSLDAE

| SMILES | IC50 [µM] |
| --- | --- |
| CCCCN1C(=O)[C@H]2Cc3c([nH]c4ccccc34)[C@H](c3ccc(OC)cc3)N2C1=O | > 10 |
| CCCCN1C(=O)[C@H]2Cc3c([nH]c4ccccc34)[C@@H](c3ccc(OC)cc3)N2C1=O | > 10 |

Other lines, results leading:

| IC50 [µM] | SMILES |
| --- | --- |
| > 10 | COc1ccc([C@@H]2c3[nH]c4ccccc4c3C[C@@H]3C(=O)N(C4CCCCC4)C(=O)N23)cc1 |
| > 10 | COc1ccc([C@@H]2c3[nH]c4ccccc4c3C[C@@H]3C(=O)N(Cc4ccccc4)C(=O)N23)cc1 |

Target: cGMP-specific 3',5'-cyclic phosphodiesterase (Bos taurus, UniProt Q28156)
Experiment: Inhibitory activity against bovine PDE5 (phosphodiesterase-5).
Details: not given

| SMILES | IC50 [nM] |
| --- | --- |
| CCCCN1C(=O)[C@H]2Cc3c([nH]c4ccccc34)[C@@H](c3cccnc3)N2C1=O | 90 |
| CCCCN1C(=O)[C@H]2Cc3c(n(C)c4ccccc34)[C@@H](c3ccc(OC)cc3)N2C1=O | > 10000 |
| CCCCN1C(=O)[C@H]2Cc3c([nH]c4ccccc34)[C@H](c3ccc(C#N)cc3)N2C1=O | 300 |
| CCCCN1C(=O)[C@H]2Cc3c([nH]c4ccccc34)[C@@H](c3cccc(Cl)c3)N2C1=O | 50 |
| CCCCN1C(=O)[C@H]2Cc3c([nH]c4ccccc34)[C@@H](c3ccc(C#N)cc3)N2C1=O | 900 |
| CCCCN1C(=O)[C@H]2Cc3c([nH]c4ccccc34)[C@@H](c3ccoc3)N2C1=O | 100 |
| CCCCN1C(=O)[C@H]2Cc3c([nH]c4ccccc34)[C@@H](c3ccncc3)N2C1=O | 300 |
| COc1ccc([C@H]2c3[nH]c4ccccc4c3C[C@@H]3C(=O)N(CCN4CCCC4)C(=O)N23)cc1 | 100 |
| CCCCN1C(=O)[C@H]2Cc3c([nH]c4ccccc34)[C@@H](c3ccccc3)N2C1=O | 60 |
| CCOC(=O)c1cc2c(cn1)[nH]c1ccccc12 | 800 |
| CCCCN1C(=O)[C@H]2Cc3c([nH]c4ccccc34)[C@H](c3cccc(Cl)c3)N2C1=O | 50 |
| CCCCN1C(=O)[C@H]2Cc3c([nH]c4ccccc34)[C@H](c3ccccc3OC)N2C1=O | 1000 |

Results, then the molecule that gave them:

| IC50 [nM] | SMILES |
| --- | --- |
| 20 | COc1ccc([C@H]2c3[nH]c4ccccc4c3C[C@@H]3C(=O)NC(=O)N23)cc1 |
| 7 | COc1ccc([C@@H]2c3[nH]c4ccccc4c3C[C@@H]3C(=O)N(C4CCCCC4)C(=O)N23)cc1 |
| 50 | CCCCN1C(=O)[C@H]2Cc3c([nH]c4ccccc34)[C@@H](c3ccc(Cl)cc3)N2C1=O |
| 10 | CCN1C(=O)[C@H]2Cc3c([nH]c4ccccc34)[C@@H](c3ccc(OC)cc3)N2C1=O |
| 6 | COc1ccc([C@H]2c3[nH]c4ccccc4c3C[C@@H]3C(=O)N(CCc4ccccn4)C(=O)N23)cc1 |
| 30 | COc1ccc([C@H]2c3[nH]c4ccccc4c3C[C@@H]3C(=O)N(CCN(C)C)C(=O)N23)cc1 |
| 3 | COc1ccc([C@H]2c3[nH]c4ccccc4c3C[C@@H]3C(=O)N(C4CCCCC4)C(=O)N23)cc1 |
| 4 | COc1ccc([C@@H]2c3[nH]c4ccccc4c3C[C@@H]3C(=O)N(Cc4ccccc4)C(=O)N23)cc1 |
| 7 | CCN1C(=O)[C@H]2Cc3c([nH]c4ccccc34)[C@H](c3ccc(OC)cc3)N2C1=O |
| 30 | CCCCN1C(=O)[C@H]2Cc3c([nH]c4ccccc34)[C@@H](c3ccsc3)N2C1=O |
| 20 | CCCCN1C(=O)[C@H]2Cc3c([nH]c4ccccc34)[C@H](c3ccccc3)N2C1=O |
| 20 | COc1ccc([C@H]2c3[nH]c4ccccc4c3C[C@@H]3C(=O)N(Cc4cccnc4)C(=O)N23)cc1 |
| 18 | COc1ccc([C@H]2c3[nH]c4ccccc4c3C[C@@H]3C(=O)N(Cc4ccccc4)C(=O)N23)cc1 |
| 10 | COc1ccc([C@@H]2c3[nH]c4ccccc4c3C[C@@H]3C(=O)N(C)C(=O)N23)cc1 |
| 20 | CCCCN1C(=O)[C@H]2Cc3c([nH]c4ccccc34)[C@H](c3ccc(Cl)cc3)N2C1=O |

Target: Phosphodiesterase 3B (Bos taurus, UniProt E1BN64)
Experiment: Inhibition of bovine aorta PDE3 (phosphodiesterase 3)
Details: not given
Outline: as §1

Chain of Phosphodiesterase 3B (E1BN64 whole entry): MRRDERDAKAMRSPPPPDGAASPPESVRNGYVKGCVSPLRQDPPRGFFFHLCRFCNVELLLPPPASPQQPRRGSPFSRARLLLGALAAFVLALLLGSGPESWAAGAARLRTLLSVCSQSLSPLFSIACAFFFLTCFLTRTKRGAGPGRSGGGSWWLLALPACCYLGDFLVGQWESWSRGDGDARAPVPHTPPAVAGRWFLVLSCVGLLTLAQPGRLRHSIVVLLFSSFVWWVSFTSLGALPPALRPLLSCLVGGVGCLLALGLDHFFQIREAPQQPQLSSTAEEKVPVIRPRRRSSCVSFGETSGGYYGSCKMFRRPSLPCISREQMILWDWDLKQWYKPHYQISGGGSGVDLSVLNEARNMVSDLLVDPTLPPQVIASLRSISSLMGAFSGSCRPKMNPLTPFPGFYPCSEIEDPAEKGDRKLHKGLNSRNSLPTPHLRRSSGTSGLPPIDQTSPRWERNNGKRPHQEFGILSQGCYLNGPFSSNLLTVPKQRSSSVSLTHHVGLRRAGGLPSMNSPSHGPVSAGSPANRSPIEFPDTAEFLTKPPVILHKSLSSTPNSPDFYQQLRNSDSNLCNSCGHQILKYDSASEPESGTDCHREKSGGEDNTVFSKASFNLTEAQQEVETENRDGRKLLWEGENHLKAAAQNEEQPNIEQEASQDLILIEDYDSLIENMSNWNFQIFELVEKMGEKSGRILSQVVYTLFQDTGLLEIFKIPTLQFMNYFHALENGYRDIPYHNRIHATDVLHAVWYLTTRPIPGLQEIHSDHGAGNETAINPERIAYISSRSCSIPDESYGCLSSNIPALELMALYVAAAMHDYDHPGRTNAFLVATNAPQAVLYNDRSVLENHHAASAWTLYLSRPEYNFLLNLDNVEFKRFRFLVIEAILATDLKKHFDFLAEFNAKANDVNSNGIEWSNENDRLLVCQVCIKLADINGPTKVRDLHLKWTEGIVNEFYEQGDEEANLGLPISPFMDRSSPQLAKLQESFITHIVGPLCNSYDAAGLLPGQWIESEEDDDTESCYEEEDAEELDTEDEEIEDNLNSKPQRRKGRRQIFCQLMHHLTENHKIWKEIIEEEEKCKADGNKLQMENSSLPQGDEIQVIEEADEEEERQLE

| SMILES | IC50 [µM] |
| --- | --- |
| CCCCN1C(=O)[C@H]2Cc3c([nH]c4ccccc34)[C@@H](c3ccncc3)N2C1=O | > 10 |
| CCCCN1C(=O)[C@H]2Cc3c([nH]c4ccccc34)[C@H](c3ccc(OC)cc3)N2C1=O | > 10 |
| CCCCN1C(=O)[C@H]2Cc3c([nH]c4ccccc34)[C@@H](c3ccc(OC)cc3)N2C1=O | > 10 |
| CCCOc1ccccc1-c1nc2[nH]nnc2c(=O)[nH]1 [ZAPRINAST] | > 10 |

The remaining lines, values ahead:

| IC50 [µM] | SMILES |
| --- | --- |
| > 10 | COc1ccc([C@@H]2c3[nH]c4ccccc4c3C[C@@H]3C(=O)N(C4CCCCC4)C(=O)N23)cc1 |
| > 10 | COc1ccc([C@@H]2c3[nH]c4ccccc4c3C[C@@H]3C(=O)N(Cc4ccccc4)C(=O)N23)cc1 |

Target: Phosphodiesterase 4 (Homo sapiens, UniProt P27815+Q08499+Q07343+Q08493)
Experiment: Inhibition of human recombinant PDE4 (phosphodiesterase 4)
Assay type: protein assay
Details: not given
Outline: as §1

| SMILES | IC50 [µM] |
| --- | --- |
| CCCCN1C(=O)[C@H]2Cc3c([nH]c4ccccc34)[C@@H](c3ccncc3)N2C1=O | > 10 |
| CCCCN1C(=O)[C@H]2Cc3c([nH]c4ccccc34)[C@H](c3ccc(OC)cc3)N2C1=O | > 10 |
| CCCCN1C(=O)[C@H]2Cc3c([nH]c4ccccc34)[C@@H](c3ccc(OC)cc3)N2C1=O | > 10 |

Further lines, results first:

| IC50 [µM] | SMILES |
| --- | --- |
| > 10 | COc1ccc([C@@H]2c3[nH]c4ccccc4c3C[C@@H]3C(=O)N(C4CCCCC4)C(=O)N23)cc1 |
| > 10 | COc1ccc([C@@H]2c3[nH]c4ccccc4c3C[C@@H]3C(=O)N(Cc4ccccc4)C(=O)N23)cc1 |
